Measured values from different studies.
Lines come from different studies, so protocols differ.
Target: Myosin light chain kinase 2, skeletal/cardiac muscle (MYLK2, Homo sapiens, UniProt Q9H1R3)

Compound	assay	setting	remaining binding
Cc1c(C(=O)O)cc(-c2ccc(C3CCNCC3)cc2)c2ccc(-c3ccc(C(F)(F)F)cc3)cc12	binding, competition with immobilised ligand	1 µM	100%
COc1cnc(Nc2cccc(S(N)(=O)=O)c2)nc1N1CCN(c2ccccc2)C(=O)C1	binding, competition with immobilised ligand	1 µM	100%
c1cnn2ncc(-c3ccnc(N4CCC45COC5)n3)c2c1	binding	1 µM	77%
O=C(NCCCN1CCOCC1)c1ccc(Nc2nccc(-c3cc4ccccc4s3)n2)cc1	binding, competition with immobilised ligand	1 µM	9.1%
C[C@@H]1CCN(c2nccc(-c3cnn4ncccc34)n2)C1	binding	1 µM	86%
COc1ccc2cc(OCC3(C(=O)O)CN(C(=O)c4ccc(F)cc4)C3)ccc2c1	cell-free assay, competition with immobilised ligand	1 µM	100%
N[C@@H]1CCN(c2nccc(-c3cnn4ncccc34)n2)C1	binding	1 µM	98%
O=C(c1ccc(Nc2ncc(Cl)c(-c3ccc(Cl)s3)n2)cc1)N1CCC(N2CCCC2)CC1	binding, competition with immobilised ligand	1 µM	2.4%
C=CC(=O)N1CCC(C(=O)NCC(=O)N2CCN(c3nc(-c4cnc(N)nc4C(F)F)nc(N4CCOCC4)n3)CC2)CC1	binding, competition with immobilised ligand	1 µM	97%
COc1ccnn2ncc(-c3ccnc(N(C)C)n3)c12	binding	1 µM	96%
CNCc1ccccc1-c1csc([C@H](C)Nc2nc(C)nc3cc(OC)c(OC)cc23)c1	cell-free assay, competition with immobilised ligand	1 µM	100%
O=C(c1ccc(Nc2ncc(Cl)c(-c3cc4ccccc4s3)n2)cc1)N1CCC(N2CCCC2)CC1	binding, competition with immobilised ligand	1 µM	1.2%
c1cncc(-c2cccc(Nc3nccc(NC4CCCCC4)n3)c2)c1	binding, competition with immobilised ligand	10 µM	70%
CC(=O)C1=C(C)N(c2cccc(C(F)(F)F)c2)C(=O)N[C@@H]1c1ccc(C#N)nc1	cell-free assay, competition with immobilised ligand	1 µM	100%
Cc1cnn2ncc(-c3ccnc(N(C)C)n3)c2c1	binding	1 µM	100%
Nc1ncc2c(n1)-c1c([nH]c3ccc(C#CC4CC4)cc13)CCCC2	binding, competition with immobilised ligand	1 µM	100%
CN(C)c1ncc(F)c(-c2cnn3ncccc23)n1	binding	1 µM	100%
Cc1cc(NC(=O)c2cccc(S(F)(F)(F)(F)F)c2)cc(-n2ccn3nc(-c4cccnc4)cc23)c1	cell-free assay, competition with immobilised ligand	1 µM	100%
O=C(NCC1CCOCC1)c1n[nH]cc1NC(=O)c1c(F)cccc1F	binding, competition with immobilised ligand	1 µM	100%
Cc1nc(C2CCN(C(=O)c3ccc(OC(F)(F)F)cc3N)CC2)c2ncc(N3CCN(C)CC3)cc2n1	cell-free assay, competition with immobilised ligand	1 µM	87%
CNC(=O)[C@@H]1CC[C@@H](n2c(-c3ccc4cnccc4c3)nc3ccc(C(=O)NCc4cccc(C(N)=O)c4)cc32)C1	binding, competition with immobilised ligand	1 µM	100%
